Results published in PMC5515376 (Nature, 2016).
pEC50: −log10 of the molar value.

Legend:
[1] = tested on: P. berghei (ANKA) liver stage; assay: In vitro P. berghei liver-stage assay; type: cell-based, Plasmodium berghei; details: P. berghei (ANKA), Liver stage
In short: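 HepG2 cells (~17,500 per well, in duplicate) were cultured 18–24 h, then the medium was exchanged and compound added. After 1 h, 4,000 P. berghei ANKA GFP–luc sporozoites per well were added, freshly dissected from A. stephensi mosquitoes. Plates were spun 10 min at 1,000 r.p.m. and incubated 48 h at 37 °C. Parasite load was read by Bright-Glo luminescence.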

[2] = Pharmacokinetics in P. falciparum 3D7^HLH/BRD-infected NSG mice; type: in vivo, mouse; details: for AUC: huRBC NSG mice; for AUC0-inf / Cmax / MRT0-inf / Tmax / AUC0-t: infected NSG mice; for AUC0-t: t = 24 h

SMILES: COc1ccc(NC(=O)N2CCCCN3[C@H](CN(C)C)[C@H](c4ccc(C#Cc5ccccc5)cc4)[C@@H]3C2)cc1 [BRD7929]
- pEC50 [1]: 6.79
- AUC ([2]; 6.25 mg kg^−1 single oral dose): 15.7 µM·h
- AUC ([2]; 12.5 mg kg^−1 single oral dose (single-dose cure)): 31.4 µM·h
- AUC ([2]; 25 mg kg^−1 single oral dose): 62.8 µM·h
- AUC ([2]; 50 mg kg^−1 single oral dose): 125.6 µM·h
- AUC0-inf ([2]; PO (3) mg/kg): 7.2 µM·h
- Cmax ([2]; PO (3) mg/kg): 0.21 µM
- MRT0-inf ([2]; PO (3) mg/kg): 35.4 h
- Tmax ([2]; PO (3) mg/kg): 12 h
- AUC0-t ([2]; PO (3) mg/kg): 6.4 ^¶ µM*hr
- AUC0-inf ([2]; PO (9) mg/kg): 22.6 µM·h
- Cmax ([2]; PO (9) mg/kg): 0.6 µM
- MRT0-inf ([2]; PO (9) mg/kg): 37.8 h
- Tmax ([2]; PO (9) mg/kg): 12 h
- AUC0-t ([2]; PO (9) mg/kg): 19.7 ^¶ µM*hr
